ChEMBL document CHEMBL3877287, “Analogue based drug design, synthesis, molecular docking and anticancer evaluation of novel chromene sulfonamide hybrids as aromatase inhibitors and apoptosis enhancers” (Eur J Med Chem, 2016)

What was measured:
[1] = Cytotoxicity against human T47D cells after 48 hrs by sulforhodamine B assay; assay type: functional, cell-based
Outline: (§1)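 Cells grown in RPMI 1640 with 10% heat-inactivated FBS and 1% penicillin-streptomycin-amphotericin B at 37 °C, 5% CO2, passages 5–20. Plated at 10⁴ cells/well with 24 h recovery. Exposed to 5, 12, 25 and 50 μmol/L from DMSO stock (final DMSO <0.1%), triplicate wells, 48 h. TCA-fixed, SRB-stained, read by ELISA reader. IC50 fitted with Hill-type equation.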

Aromatase [2] = target: T1, Aromatase (Homo sapiens, UniProt P11511); assay: Inhibition of aromatase activity in human T47D cells at 100 uL after 24 hrs; assay type: cell-based; design: concentration or dose not given beside the values
T1 sequence (P11511 whole entry): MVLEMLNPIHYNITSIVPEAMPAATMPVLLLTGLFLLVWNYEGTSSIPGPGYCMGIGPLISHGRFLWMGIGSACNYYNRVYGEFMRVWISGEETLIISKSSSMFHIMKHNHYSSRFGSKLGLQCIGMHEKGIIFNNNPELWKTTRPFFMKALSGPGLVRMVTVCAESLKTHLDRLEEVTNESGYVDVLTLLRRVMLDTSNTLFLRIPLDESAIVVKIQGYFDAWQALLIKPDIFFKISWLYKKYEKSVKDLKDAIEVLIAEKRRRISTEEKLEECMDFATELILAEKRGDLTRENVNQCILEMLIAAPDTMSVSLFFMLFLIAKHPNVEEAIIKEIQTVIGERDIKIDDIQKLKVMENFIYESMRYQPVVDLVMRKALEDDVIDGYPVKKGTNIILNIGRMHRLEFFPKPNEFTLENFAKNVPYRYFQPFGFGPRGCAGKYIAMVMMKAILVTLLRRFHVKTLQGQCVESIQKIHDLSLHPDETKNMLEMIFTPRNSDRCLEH
Outline: (§2)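 T47D cells in RPMI 1640 with 10% FBS and 1% penicillin-streptomycin, seeded at 1.2–1.8 × 10,000 cells/well in 100 µL medium plus 100 µL compound. Cells treated 24 h, including serial dilutions for IC50. Aromatase (CYP19A1) then measured with a human ELISA kit.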

Aromatase [3] = target: T1, Aromatase; assay: Inhibition of aromatase activity in human T47D cells after 24 hrs; assay type: cell-based; outline: as §2
[4] = Induction of apoptosis in human T47D cells assessed as upregulation of active caspase 3 level at IC50 by immunoassay relative to control; assay type: functional, cell-based
Outline: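 Cells washed with PBS and lysed in extraction buffer with protease inhibitors (1 mL per 10⁷ cells). Lysate diluted just before assay. Active caspase-3 measured by human sandwich immunoassay with absorbance at 450 nm read within 30 min. Expressed as fold versus control cells.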

[5] = Induction of apoptosis in human T47D cells assessed as upregulation of caspase 8 at IC50 after 48 hrs by ELISA method relative to control; assay type: functional, cell-based
Outline: (§3)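 Cells grown in RPMI 1640 with 10% FBS at 37 °C, plated at 1.2–1.8 × 10,000 cells/well and exposed to compound for 48 h. Lysed in cell extraction buffer, diluted in standard diluent. Caspase-8 and caspase-9 measured separately by human ELISA, absorbance 450 nm. Fold versus control.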

[6] = Induction of apoptosis in human T47D cells assessed as upregulation of caspase 9 at IC50 after 48 hrs by ELISA method relative to control; assay type: functional, cell-based; outline: as §3
T47D [7] = assay: Induction of apoptosis in human T47D cells assessed as Bax level at IC50 (reference value: 24.6 IU/ml); assay type: functional
T47D [8] = assay: Induction of apoptosis in human T47D cells assessed as Bcl2 level at IC50 (reference value: 568019 IU/ml); assay type: functional
T47D [9] = assay: Induction of apoptosis in human T47D cells assessed as Bcl-xl level at IC50 (reference value: 754565 IU/ml); assay type: functional
T47D [10] = assay: Induction of apoptosis in human T47D cells assessed as increase in Bax/Bcl2 ratio at IC50 relative to control; assay type: functional
T47D [11] = assay: Induction of apoptosis in human T47D cells at 9.2 uM by propidium iodide staining based cytometry (reference value: 2.13%); assay type: functional
[12] = Cell cycle arrest in human T47D cells assessed as G1 phase accumulation at 9.2 uM by propidium iodide staining based cytometry (reference value: 64.92%); assay type: functional
Outline: (§4)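 T47D cells exposed to test compound at 9.2 μM. Cells stained with propidium iodide per kit procedure and run on a DNA cytometer. PBMCs of known DNA content served as reference for DNA index. Percent of cells in G1, S and G2/M phases compared with untreated control.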

[13] = Cell cycle arrest in human T47D cells assessed as G2/M phase accumulation at 9.2 uM by propidium iodide staining based cytometry (reference value: 15.81%); assay type: functional; outline: as §4
[14] = Cell cycle arrest in human T47D cells assessed as S phase accumulation at 9.2 uM by propidium iodide staining based cytometry (reference value: 17.14%); assay type: functional; outline: as §4
[15] = Cytotoxicity against human 184A1 cells after 48 hrs by sulforhodamine B assay; assay type: toxicity, cell-based; outline: as §1
[16] = Induction of apoptosis in human T47D cells assessed as upregulation of active caspase 3 level by immunoassay relative to letrozole; assay type: functional, cell-based
T47D [17] = assay: Induction of apoptosis in human T47D cells assessed as decrease in Bcl2 level at IC50 relative to control; assay type: functional
T47D [18] = assay: Induction of apoptosis in human T47D cells assessed as decrease in Bcl-xl level at IC50 relative to control; assay type: functional

Row | inhibition (INH) (Aromatase [2]) | Structure (SMILES) | IC50 [1] | further results
1 | 67% | Cc1ccnc(NS(=O)(=O)c2ccc(N/C=C\C(=O)c3cc4ccccc4oc3=O)cc2)n1 | 24.5 µM | IC50 (Aromatase [3]): 9.52 µM
2 | 65% | O=C(/C=C\Nc1ccc(S(=O)(=O)Nc2ccccn2)cc1)c1cc2ccccc2oc1=O | 37.6 µM | IC50 (Aromatase [3]): 12.5 µM
3 | 28% | Cc1cc(NS(=O)(=O)c2ccc(N/C=C\C(=O)c3cc4ccccc4oc3=O)cc2)on1 | 75.6 µM | 
4 | 70% | O=C(/C=C\Nc1ccc(S(=O)(=O)Nc2ccnn2-c2ccccc2)cc1)c1cc2ccccc2oc1=O | 9.2 µM | IC50 (Aromatase [3]): 5.09 µM; fold change (FC) [4]: 45; fold change (FC) [5]: 40; fold change (FC) [6]: 10; Activity (T47D [7]): 402127 IU/ml; Activity (T47D [8]): 1540 IU/ml; Activity (T47D [9]): 384 IU/ml; fold change (FC) (T47D [10]): 33000; Activity (T47D [11]): 31.7%; Activity [12]: 9.2%; Activity [13]: 44.5%; Activity [14]: 14.6%; IC50 at 48 h [15]: 184 µM; fold change (FC) [16]: 3; fold change (FC) (T47D [17]): 369; fold change (FC) (T47D [18]): 1965
5 | 20% | Cc1noc(NS(=O)(=O)c2ccc(N/C=C\C(=O)c3cc4ccccc4oc3=O)cc2)c1C | 68.4 µM | 
6 | 30% | Cc1cc(C)nc(NS(=O)(=O)c2ccc(N/C=C\C(=O)c3cc4ccccc4oc3=O)cc2)n1 | 62.2 µM | 
7 | 30% | N=C(N)NS(=O)(=O)c1ccc(N/C=C\C(=O)c2cc3ccccc3oc2=O)cc1 | 87.6 µM | 
8 | 44% | COc1cc(NS(=O)(=O)c2ccc(N/C=C\C(=O)c3cc4ccccc4oc3=O)cc2)nc(OC)n1 | 37.8 µM | 
9 | 41% | O=C(/C=C\Nc1ccc(S(=O)(=O)Nc2ncccn2)cc1)c1cc2ccccc2oc1=O | 75.2 µM | 
10 | 81% | COc1cnc(NS(=O)(=O)c2ccc(N/C=C\C(=O)c3cc4ccccc4oc3=O)cc2)nc1 | 8.8 µM | IC50 (Aromatase [3]): 6.07 µM; fold change (FC) [4]: 20.6; fold change (FC) [5]: 21.8; fold change (FC) [6]: 9.91; Activity (T47D [7]): 176887 IU/ml; Activity (T47D [8]): 693 IU/ml; Activity (T47D [9]): 6776 IU/ml; fold change (FC) (T47D [10]): 5936; IC50 at 48 h [15]: 172 µM; fold change (FC) [16]: 1.3; fold change (FC) (T47D [17]): 819.65; fold change (FC) (T47D [18]): 111.35
11 | 69% | COc1ncnc(NS(=O)(=O)c2ccc(N/C=C\C(=O)c3cc4ccccc4oc3=O)cc2)c1OC | 9.8 µM | IC50 (Aromatase [3]): 4.66 µM

More lines, now with the values behind:

Row | Structure (SMILES) | inhibition (INH) (Aromatase [2]) | IC50 [1] | further results
12 | COc1cccc2c1C(=O)c1c(O)c3c(c(O)c1C2=O)C[C@@](O)(C(=O)CO)C[C@@H]3O[C@H]1C[C@H](N)[C@H](O)[C@H](C)O1 [DOXORUBICIN] |  | 9.8 µM | 
13 | O=C(/C=C\Nc1ccc(S(=O)(=O)Nc2cnc3ccccc3n2)cc1)c1cc2ccccc2oc1=O |  | 86.9 µM | 
14 | Nc1ccc(S(=O)(=O)c2ccc(N/C=C\C(=O)c3cc4ccccc4oc3=O)cc2)cc1 |  | 91.9 µM | 
15 | CN(C)/C=C/C(=O)c1cc2ccccc2oc1=O |  | 146 µM | 
16 | Cc1cc(NS(=O)(=O)c2ccc(N/C=C\C(=O)c3cc4ccccc4oc3=O)cc2)nc(C)n1 |  | 100 µM | 
17 | Cc1nnc(NS(=O)(=O)c2ccc(N/C=C\C(=O)c3cc4ccccc4oc3=O)cc2)s1 |  | 94 µM | 
18 | O=C(C=CNc1ccc(S(=O)(=O)c2ccc(NC=CC(=O)c3cc4ccccc4oc3=O)cc2)cc1)c1cc2ccccc2oc1=O |  | 70.3 µM | 
19 | O=C(/C=C\Nc1ccc(S(=O)(=O)Nc2ccc3cn[nH]c3c2)cc1)c1cc2ccccc2oc1=O |  | 96.5 µM | 
20 | NS(=O)(=O)c1ccc(N/C=C\C(=O)c2cc3ccccc3oc2=O)cc1 |  | 109 µM | 
